# A selection: hits, their analogues and other compounds. The true share with any hit is near 2.1%.
# MC4R barr agon: agonists of human melanocortin 4 receptor (MC4R) beta-arrestin; 360,000 compounds, 0.98% hits; U2OS MC4R beta-arrestin complementation, luminescence; percent of melanotan II response, DMSO zero; AID 540308; P32245; activation, % at 8.9 µM;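 active means activation above a per-plate cutoff, the mean activation of sample wells on that plate plus 3 SD, cut at about 8% in these data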
# Target sequence (P32245 whole entry, looked up): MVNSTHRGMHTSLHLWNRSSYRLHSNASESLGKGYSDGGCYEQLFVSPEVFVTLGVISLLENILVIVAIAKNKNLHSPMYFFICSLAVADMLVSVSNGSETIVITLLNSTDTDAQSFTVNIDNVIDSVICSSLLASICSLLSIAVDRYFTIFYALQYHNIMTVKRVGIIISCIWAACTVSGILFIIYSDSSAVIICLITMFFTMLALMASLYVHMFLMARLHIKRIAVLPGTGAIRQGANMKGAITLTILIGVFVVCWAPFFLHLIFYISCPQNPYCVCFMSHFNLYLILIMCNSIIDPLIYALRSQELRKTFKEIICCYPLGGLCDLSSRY
# SMARCA2 activ: increases SMARCA2 function in MMTV reporter cells. MG213 cells, MMTV-luciferase reporter, dexamethasone, overnight. activation, % at 9.1 µM. 370,000 compounds, 1% hits. AID 652017; in the data active means activation above about 7.8%
# CFTR F508del cor: correctors of CFTR F508del function in bronchial epithelial cells. CFBE cells, YFP halide quenching; stimulated with forskolin plus potentiator P3; % fluorescence drop versus neutral controls. 350,000 compounds, 0.36% hits. activity (quench increase), % at 7.58 µM. AID 720511;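 active means mean added fluorescence quench of at least 8% versus neutral control, with both replicates also reaching 8%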;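 further: cells transiently co-express mutant CFTR-F508del with the halide-sensitive YFP; corrector assay measuring rescue of mutant channel to the surface after 24 h compound exposure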
# MC4R antagonist: human MC4R antagonism in cAMP assay; inhibition, % at 6.5 µM; AID 540295; 360,000 compounds, 0.48% hits; MC4R-expressing cells, MTII-stimulated cAMP, LANCE TR-FRET; P32245;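 active means inhibition above its plate's cutoff, the mean of tested wells on that plate plus 3 SD, cut at about 29% in these data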
#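 material = U2OS cells stably expressing human melanocortin 4 receptor (MC4R) | also added = Melanotan II challenge | dosing = single nominal compound dose of 6.5 µM | detection = TR-FRET with Eu-cAMP and labeled anti-cAMP, 671 nm | replication = singlicate | timing = compound 30 min, challenge 1 h, detection 1 h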
# SMARCA2 conf: SMARCA2 activation, confirmation screen; AID 652260; shares compounds with SMARCA2 activ; 3,500 compounds, 30% hits; activation, % at 9.1 µM; MG213 cells, MMTV-luciferase with dexamethasone, luminescence, overnight; MG213 cells expressing E1A, Rb sequestered; DMSO wells 0%, reference activator 100%;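 active means activation above its plate's cutoff, the mean activation of tested wells plus 3 SD, cut at about 7.9% in these data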
# VP16 Luc act: GAL4-VP16 reporter activation counter-screen | shares compounds with SMARCA2 activ | HEK293 GAL4-VP16 pG5luc reporter, luciferase luminescence; scaled: DMSO wells 0%, SAHA wells 100% | activation, % at 9.1 µM | 3,500 compounds, 41% hits | AID 686939;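 active means activation above the solvent-only control well mean plus 3 SD, averaged across control plates, cut at about 5.2% in these data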
# Hits are given with their value; i = inactive; nt = no result given.
SMILES,MC4R barr agon,SMARCA2 activ,CFTR F508del cor,MC4R antagonist,SMARCA2 conf,VP16 Luc act
C[C@H](CO)N1C[C@H](C)[C@@H](CN(C)C(=O)Nc2ccc3c(c2)OCO3)Oc2ccc(NS(=O)(=O)c3cccs3)cc2CC1=O,nt,nt,i,nt,nt,nt
COc1ccccc1OCCNC(=O)c1ccc(C(C)(C)C)cc1,i,8.2,i,i,i,i
C/C(=N\NC(=O)c1ccc(NS(=O)(=O)c2cccs2)cc1)c1ccc(Cl)cc1,i,9.1,nt,i,i,i
CN1C(=O)c2cc(NS(=O)(=O)c3cccc(F)c3)ccc2OC[C@@H]2O[C@@H](CC(=O)O)CC[C@@H]21,nt,nt,i,nt,nt,nt
O=C(COC(=O)c1cccnc1SCC(=O)NCc1ccccc1)NCc1ccccc1,i,9.1,nt,i,i,i
CCC(=O)N/C(N)=N/c1nc(C)c2cc(OC)ccc2n1,i,18.4,nt,i,34.9,13.5
COc1ccc(-c2nc(C#N)c(NCC3CCCO3)o2)cc1 (configuration not stated),i,10,nt,i,9.7,i
O=C(CCN1CCCCC1)N[C@@H]1CC[C@@H](CCNS(=O)(=O)c2ccccc2)O[C@@H]1CO,nt,nt,i,nt,nt,nt
C[C@H](CO)N1C[C@H](C)[C@@H](CN(C)Cc2ccc(C(=O)O)cc2)OCCCC[C@H](C)Oc2ccc(NC(=O)C3CCCCC3)cc2C1=O,nt,nt,i,nt,nt,nt
Nc1cccn2c(-c3ccc(Cl)c(Cl)c3)cnc12,i,i,i,i,nt,nt
Cc1ccccc1NC(=O)c1cccc(C(F)(F)F)c1,i,8.2,i,i,i,i
COc1cc(C(=O)NCCOc2cccc3cccnc23)cc(OC)c1OC,i,11,i,i,i,i
CC(=O)N(C)C[C@H]1Oc2ncc(-c3cncnc3)cc2C(=O)N([C@H](C)CO)C[C@H]1C,nt,nt,i,nt,nt,nt
CN(C)c1ccc(/C=N/NC(=O)c2ccccn2)cc1,i,8.0,i,i,i,7.5
O=C(Nc1nc(-c2ccccn2)cs1)c1ccco1,i,i,i,i,nt,nt
COc1cc(OC)cc(-n2nnnc2SCC(=O)Nc2nc3c(s2)CCCC3)c1,i,i,nt,i,nt,nt
COc1ccc(-c2csc(N(Cc3ccccc3)C(=O)COc3ccc(Cl)cc3)n2)cc1,i,i,nt,i,nt,nt
COC(=O)c1cc(C(=O)Nc2nnc(CC(C)C)s2)cc([N+](=O)[O-])c1,i,12,nt,i,i,i
CC(C)NC(=O)N(C)C[C@H]1Oc2cc(-c3ccncc3)ccc2S(=O)(=O)N([C@@H](C)CO)C[C@@H]1C,nt,nt,i,nt,nt,nt
CCc1cc2ccc(C)cc2nc1SCC(=O)c1ccc(NC(C)=O)cc1,i,i,i,i,nt,nt
CCCOc1cccc(C(=O)Nc2cccc3ncccc23)c1,i,i,i,i,nt,nt
COc1ccc(SCC(=O)Nc2ccc(N3CCN(C)CC3)c(F)c2)cc1,i,i,i,i,nt,nt
O=C(COc1ccc(F)cc1)N1CCC(c2ccccc2)C1 (configuration not stated),i,8.4,nt,i,i,7.9
C[C@@H]1CCCCO[C@H](CN(C)C(=O)Cc2ccccc2)[C@@H](C)CN([C@H](C)CO)C(=O)c2cc(NC(=O)c3ccncc3)ccc2O1,nt,nt,i,nt,nt,nt
COCCNC(=O)C[C@@H]1C=C[C@H](NC(=O)NC2CCCC2)[C@@H](CO)O1,nt,nt,i,nt,nt,nt
SMILES,MC4R barr agon,SMARCA2 activ,CFTR F508del cor,MC4R antagonist,SMARCA2 conf,VP16 Luc act
C(=C\c1nc(N2CCCC2)c2ccccc2n1)/c1ccccc1,i,9.0,nt,i,15,i
N=c1n(CCN2CCCC2)c2ccccc2n1CC(O)c1ccc(Cl)c(Cl)c1 (configuration not stated),i,14.1,i,i,i,i
O=C(COc1cccc2cccnc12)Nc1nccs1,i,9.2,nt,i,9.0,12
CC(C)NC(=O)N(C)C[C@@H]1OCCCC[C@@H](C)Oc2ccc(NC(=O)Nc3cccc4ccccc34)cc2C(=O)N([C@@H](C)CO)C[C@@H]1C,nt,nt,i,nt,nt,nt
CC1(C(=O)NS(=O)(=O)c2ccccc2C(F)(F)F)CCN1C(=O)CCc1cccs1 (configuration not stated),i,8.7,i,i,i,i
COc1ccc(C(=O)Cc2nnc(C)s2)cc1,i,9.1,nt,i,i,11.6

# Screening results from PubChem BioAssay.
